The values that follow come from ChEMBL document CHEMBL1135464, “3-Aryl-2-quinolone derivatives: synthesis and characterization of in vitro and in vivo antitumor effects with emphasis on a new therapeutical target connected with cell migration” (J Med Chem, 2002).

The structures appear in SMILES notation.

The IC50 is the concentration at which inhibition is half-maximal. Usually MTD stands for the largest dose that counted as tolerated. High values mean better tolerability, low ones poorer tolerability.

One data set concerns A-427. The experiment in a line: Cytotoxicity against A-427 nonsmall lung cell line using MTT colorimetric assay. The data set is classed as functional, cell-based. The conditions noted are these: Homo sapiens. In short, it runs like this: (§1)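 Human tumour lines from ATCC were grown at 37 °C in sealed dishes in MEM with 5% FCS. Cells were seeded at 40000 cells/mL in 96-well plates and left 24 h to plate. Each drug was then tested at six concentrations from 10^-5 to 10^-9 M. Growth was read by colorimetric MTT assay.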

A further data set has as its system A549. The experiment in a line: Cytotoxicity against A549 nonsmall lung cell line using MTT colorimetric assay. The data set is classed as functional, cell-based. As to conditions: Homo sapiens. In short, it runs like this: as §1
(In general: Tetrazolium dyes change colour on reduction, which living cells bring about.)

Another data set deals with A 172. Put plainly: Cytotoxicity against A-172 glioblastomas using MTT colorimetric assay. The conditions noted are these: Homo sapiens. The data set is classed as functional, cell-based. The method in brief:
as §1

Data set [1] is described as follows: Evaluated in vivo for maximum tolerated dose and found to be nontoxic. It is filed as ADME, organism-based.
In another data set the test system is HCT-15. Put plainly: Cytotoxicity against HCT-15 colon cell line using MTT colorimetric assay. It is filed as functional, cell-based. The conditions noted are these: Homo sapiens. The method in brief:
as §1

For a further data set, the system named is J82. The experiment in a line: Cytotoxicity against J82 bladder cell lines using MTT colorimetric assay at 1x 10 E-5. The data set is classed as functional, cell-based. As to conditions: Homo sapiens. In short, it runs like this: as §1
Another data set deals with LoVo. Put plainly: Cytotoxicity measured on LoVo colon cell line using MTT colorimetric assay. It is filed as functional, cell-based. The conditions noted are these: Homo sapiens. In short, it runs like this:
as §1

The test system of a further data set is PC-3. Put plainly: Cytotoxicity against prostate cell line PC-3 using MTT colorimetric assay. The conditions noted are these: Homo sapiens. It is filed as functional, cell-based. In short, it runs like this:
as §1

The test system of a further data set is T47D. The experiment in a line: Cytotoxicity against Breast cancer cell line T-47D using MTT colorimetric assay. It is filed as functional, cell-based. As to conditions: Homo sapiens. In short, it runs like this: as §1
Another data set has as its system T-24. Put plainly: Cytotoxicity against T24 bladder cell lines using MTT colorimetric assay. It is filed as functional, cell-based. The conditions noted are these: Homo sapiens. In short, it runs like this:
as §1

The subject of a further data set is U373 MG. Put plainly: Cytotoxicity against U-373 MG glioblastomas using MTT colorimetric assay. The data set is classed as functional, cell-based, U-373MG ATCC. The conditions noted are these: Homo sapiens. The method in brief:
as §1

The test system of the next data set is U-87 MG. The experiment in a line: Cytotoxicity against U-87 MG glioblastomas using MTT colorimetric assay. The data set is classed as functional, cell-based, U-87MG ATCC. As to conditions: Homo sapiens. The method in brief: as §1
A further data set has as its system MCF7. Put plainly: Cytotoxicity against Breast cancer cell line MCF-7 using MTT colorimetric assay. The data set is classed as functional, cell-based. The conditions noted are these: Homo sapiens. The method in brief:
as §1

Data set [2] concerns Mus musculus. The experiment in a line: Evaluated in vivo for maximum tolerated dose (MTD/16) using MXT mouse mammary adenocarcinoma model ( ineffective). It is filed as ADME, organism-based. The method in brief:
(§2)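 MXT-HS hormone-sensitive mammary adenocarcinoma maintained by monthly s.c. transplantation in 6-week-old female B6D2F1 mice. Doses are set as fractions of the MTD. Drugs given i.p.; ETO and DOX 9 times, the quinolone 20 times. Nine mice per group. Tumor area (mm2) is the product of the two largest perpendicular caliper diameters, measured weekly. Mean ± SEM; Mann-Whitney test.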

In data set [3] the test system is Mus musculus. The experiment in a line: Evaluated in vivo for maximum tolerated dose (MTD/8) using MXT mouse mammary adenocarcinoma model.
The subject of data set [4] is Mus musculus. Put plainly: Evaluated in vivo for maximum tolerated dose (MTD/4) using MXT mouse mammary adenocarcinoma model.
Data set [5] deals with Mus musculus. The experiment in a line: Evaluated in vivo for maximum tolerated dose (MTD/2) using MXT mouse mammary adenocarcinoma model ( highly toxic).
Data set [6] has as its system Mus musculus. Put plainly: Evaluated in vivo for maximum tolerated dose (MTD/8) using MXT mouse mammary adenocarcinoma model. The data set is classed as functional. In short, it runs like this: as §2
The test system of data set [7] is Mus musculus. The experiment in a line: Evaluated in vivo for maximum tolerated dose (MTD16) using MXT mouse mammary adenocarcinoma model. It is filed as functional. In short, it runs like this: as §2
In data set [8] the test system is Mus musculus. Put plainly: Evaluated in vivo for maximum tolerated dose (MTD/2) using MXT mouse mammary adenocarcinoma model. It is filed as functional. In short, it runs like this: as §2
Data set [9] has as its system Mus musculus. The experiment in a line: Evaluated in vivo for maximum tolerated dose (MTD/4) using MXT mouse mammary adenocarcinoma model. The data set is classed as functional. The method in brief: as §2

For the compound `COc1ccc(-c2cc3c(OC)cc(OC)cc3n(CCC(=O)OCc3ccccc3)c2=O)cc1`, the IC50 with A-427, in the data set with A549, in the data set with A 172, with HCT-15, in the data set with J82 and in the data set with LoVo was more than 10 µM throughout. Further, the IC50 with PC-3, in the data set on T47D, with T-24, in the data set on U373 MG, in the data set on U-87 MG and in the data set with MCF7 was more than 10 µM throughout. In addition, the MTD in [1] stood at 160 mg/kg.
For `COc1cc([C@@H]2c3cc4c(cc3[C@@H](O[C@@H]3O[C@@H]5CO[C@@H](C)O[C@H]5[C@H](O)[C@H]3O)[C@H]3COC(=O)[C@H]23)OCO4)cc(OC)c1O` [ETOPOSIDE], the MTD/16 in the data set on Mus musculus [2] was found to be 5 mg/kg. The compound also gave an MTD/8 in the data set on Mus musculus [3] of 10 mg/kg. For the same compound, the MTD/4 with Mus musculus [4] came to 20 mg/kg. The same compound had an MTD/2 in the data set on Mus musculus [5] of 40 mg/kg.
As to `COc1cccc2c1C(=O)c1c(O)c3c(c(O)c1C2=O)C[C@@](O)(C(=O)CO)C[C@@H]3O[C@H]1C[C@H](N)[C@H](O)[C@H](C)O1` [DOXORUBICIN], the MTD/8 with Mus musculus [6] was determined as 1.25 mg/kg. Besides, the MTD/16 in the data set with Mus musculus [7] turned out to be 0.63 mg/kg. In the data set on Mus musculus [8], this compound showed an MTD/2 of 5 mg/kg. The MTD/4 with Mus musculus [9] came to 2.5 mg/kg.
